Measured values as given in PMC10896134 (Pharmaceutical Biology, 2024).

Tests used:
[1] = tested on: neuroblastoma cell lines; conditions: read-out: IC50 in neuroblastoma cell lines; ref Aggarwal et al. [2012]; cited from earlier work
[2] = tested on: non-neuroblastoma cell lines; conditions: read-out: IC50 in non-neuroblastoma cell lines; ref Aggarwal et al. [2012]; cited from earlier work
[3] = tested on: MCF-7; test: Antiproliferation assay; assay type: cell-based; conditions: Homo sapiens, MCF7, 24 h, read-out: IC50 = mean ± SD, MCF-7
In short: (§1)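 Cell lines were grown at 37 °C under 5% CO2 in their own media: A549 in DMEM/F12, H446 in RPMI 1640, and HeLa, MCF-7, L02 and BEAS-2B in high-glucose DMEM with L-glutamine, with 10% FBS and penicillin/streptomycin. Cells were seeded in 96-well plates and exposed to test compounds or reference agents at 37 °C for 24 h. CCK-8 was added for 2 h and absorbance read at 450 nm.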

[4] = tested on: Hela; test: Antiproliferation assay; assay type: cell-based; conditions: Homo sapiens, 24 h, read-out: IC50 = mean ± SD, Hela
In short: as §1

[5] = tested on: A549; test: Antiproliferation assay; assay type: cell-based; conditions: Homo sapiens, A549, 24 h, read-out: IC50 = mean ± SD, A549
In short: as §1

[6] = tested on: H446; test: Antiproliferation assay; assay type: cell-based; conditions: Homo sapiens, NCI-H446, 24 h, read-out: IC50 = mean ± SD, H446
In short: as §1

[7] = tested on: BEAS-2B; test: Antiproliferation assay; assay type: cell-based; conditions: Homo sapiens, 24 h, read-out: IC50 = mean ± SD, BEAS-2B
In short: as §1

[8] = tested on: L02; test: Antiproliferation assay; assay type: cell-based; conditions: Homo sapiens, L02, 24 h, read-out: IC50 = mean ± SD, L02
In short: as §1

[9] = tested on: A549 cells; test: Cell-cycle analysis; assay type: cell-based, human; conditions: A549, 1.0 µM, 24 h, Figure 4C
In short: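 A549 cells (5.0 × 10^4/well) adhered overnight, then received 0.1% DMSO, test compound (0.1, 0.5 or 1.0 µM) or reference agent (1.0 µM) for 24 h; a time course used 0.5 µM for 12, 24 and 36 h. Cells were fixed in 70% ethanol at 4 °C for 24 h and stained with RNase A plus propidium iodide at 4 °C for 0.5 h in the dark. Flow cytometry gated G0/G1, S and G2/M by DNA content.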

[10] = tested on: A549 cells; test: Mitochondrial membrane potential analysis; assay type: cell-based, human; conditions: A549, JC-1, 2.0 µM, 12 h; control 4.33%
[11] = tested on: interphase microtubules of A549 cells (tubulin); test: Confocal microscopy / western blot of tubulin depolymerization; assay type: cell-based, human; conditions: A549, 24 h; E5 0.5 and 1.0 µM, colchicine 1.0 µM, etoposide 1.0 µM
[12] = tested on: A549 cells; test: Wound healing migration assay; assay type: cell-based, human; conditions: A549, 24 h; E5 0.5, 1.0 and 2.0 µM, etoposide 1.0 µM
In short: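 Scratch assay: A549 cells were grown to 85% confluence in 6-well plates, scratched with a pipette tip and washed with PBS. They were then incubated at 37 °C for 24 h with 0.1% DMSO, test compound (0.5, 1.0 or 2.0 µM) or reference agents (1.0 µM). Wounds were imaged at 0 and 24 h, and inhibition of migration was expressed relative to control.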

[13] = tested on: A549 cells; test: Transwell invasion assay; assay type: cell-based, human; conditions: A549, 24 h; better than PPT and etoposide at 1.0 µM
[14] = tested on: A549 cells; test: Colony formation assay; assay type: cell-based, human; conditions: A549, versus control and PPT-treated cells
[15] = tested on: PI3K/Akt pathway in A549 cells; test: Western blot of PI3K/Akt signalling pathway proteins; assay type: cell-based, human; conditions: A549, E5 0.1, 1.0 and 2.0 µM, 24 h
In short: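 A549 cells were treated 24 h with test compound (0.1, 0.5, 1.0 or 2.0 µM), LY294002 (1.0 µM) or a reference agent (1.0 µM). Lysates were heat-denatured in non-reducing sample buffer and quantified by Bradford assay. 20 µg protein ran on 10% SDS-PAGE, transferred to PVDF and probed for PI3K, pPI3K, Akt and pAkt with GAPDH as loading control. Detection was by ECL with densitometry.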

[16] = tested on: Bax and Bcl-2 in A549 cells; test: Western blot of apoptosis-related proteins; assay type: cell-based, human
In short: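 Immunoblot of A549 lysates: heat-denatured in non-reducing sample buffer, Bradford-quantified, 20 µg protein on 10% SDS-PAGE, transferred to PVDF. Blots were probed for Bax and Bcl-2 with GAPDH as internal control, detected by ECL and quantified by densitometry. Data given as mean ± SD.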

[17] = tested on: A549 xenografts; test: A549 xenograft tumour model in nude mice; assay type: in vivo, female BALB/c nude mice; conditions: 2 mg/kg i.p. once every two days, eight times
In short: (§2)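 Female BALB/c nude mice, 5 weeks old, acclimated 1 week, then given 5.0 × 10^6 A549 cells in 0.1 mL serum-free medium subcutaneously into the left axilla. Body weight and caliper tumour size (0.5 × length × width2) were taken every two days; tumours were excised and weighed at the end.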

[18] = Body weight of xenograft mice; assay type: in vivo, female BALB/c nude mice; conditions: E5 i.p., A549 xenograft mice, 15 days
In short: as §2

[19] = tested on: non-small cell lung cancer (NSCLC) cell lines; conditions: at 2 mM; ref Chang and Szabo [2002]; cited from earlier work

COc1ccc(S(=O)(=O)Nc2cccnc2Nc2ccc(O)cc2)cc1 [ABT-751]
IC50 [1]: ~1.5 µM
IC50 [2]: ~3.4 µM

COc1cc([C@@H]2c3cc4c(cc3[C@H](OC(=O)CCCc3ccc(NS(=O)(=O)c5cccc(Br)c5)cc3)[C@H]3COC(=O)[C@H]23)OCO4)cc(OC)c1OC [Compound E5, (5R,5aR,8aR,9R)-8-oxo-9-(3,4,5-trimethoxyphenyl)-5,5a,6,8,8a,9-hexahydrofuro [3′,4′:6,7]naphtho[2,3-d][1,3]dioxol-5-yl4-(4-((3-bromophenyl)sulfonamido)phenyl)butanoate]
IC50 [3]: 2.91 ± 0.55 µM
IC50 [4]: 51.3 ± 1.42 µM
IC50 [5]: 0.35 ± 0.13 µM
IC50 [6]: 2.42 ± 0.3 µM
IC50 [7]: > 100 µM
IC50 [8]: > 100 µM
cells in G2/M phase [9]: 32.73%
cells in S phase [9]: 34.09%
cells with low ΔΨm (ratio of cells with low membrane potential) [10]: 24.7%
tubulin depolymerization [11]: significant tubulin depolymerization
cell scratch healing (migration) [12]: significantly slowed dose dependent
cell invasion [13]: effectively inhibited cell invasion
clone formation rate and clone size [14]: lower clone formation rate and a smaller clone size
expression of pPI3K and pAkt [15]: down-regulated dose-dependent
Bax expression [16]: increased
expression of the antiapoptotic protein Bcl-2 [16]: significantly decreased
tumour growth, E5 and etoposide at the same dose [17]: specific inhibitory effect
body weight of the mice [18]: no significant changes

COc1cc([C@@H]2c3cc4c(cc3[C@@H](O[C@@H]3O[C@@H]5CO[C@@H](C)O[C@H]5[C@H](O)[C@H]3O)[C@H]3COC(=O)[C@H]23)OCO4)cc(OC)c1O [Etoposide, etoposide, reference compound]
IC50 [3]: 10.9 ± 0.39 µM
IC50 [4]: 24.7 ± 0.79 µM
IC50 [5]: 9.32 ± 0.55 µM
IC50 [6]: 2.21 ± 0.42 µM
IC50 [7]: 67.6 ± 2.25 µM
IC50 [8]: 13.5 ± 1.15 µM
tubulin depolymerization [11]: did not show such an effect
cell scratch healing (migration) [12]: strong inhibitory effect
tumour growth, E5 and etoposide at the same dose [17]: specific inhibitory effect

O=C([O-])CCCc1ccccc1.[Na+] [sodium 4-phenylbutyrate]
growth of NSCLC cell lines [19]: impeding the growth
